From ChEMBL document CHEMBL1153746, “Mansouramycins A-D, cytotoxic isoquinolinequinones from a marine streptomycete” (J Nat Prod, 2009)
pIC50: −log10 of the molar value.

What was measured:
[1] = Cytotoxicity against human 1218L cells after 4 days by propidium iodide assay; type: functional, cell-based; conditions: 96 h
In short: (§1)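 Monolayer cell proliferation assay across a panel of up to 36 human tumour lines covering 14 solid tumour types. Lines came either from patient tumours grown as subcutaneous xenografts in NMRI nu/nu mice or from culture collections (ATCC, NCI, DSMZ). Potency is given as IC50.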

[2] = Cytotoxicity against human 498NL cells after 4 days by propidium iodide assay; type: functional, cell-based; conditions: 96 h; in short: as §1
[3] = Cytotoxicity against human GXF251L cells after 4 days by propidium iodide assay; type: functional, cell-based; conditions: GXF 251L, 96 h; in short: as §1
[4] = Cytotoxicity against human 289L cells after 4 days by propidium iodide assay; type: functional, cell-based; conditions: 96 h; in short: as §1
[5] = Cytotoxicity against human LXFL 529L cells after 4 days by propidium iodide assay; type: functional, cell-based; conditions: 96 h; in short: as §1
[6] = Cytotoxicity against human 629L cells after 4 days by propidium iodide assay; type: functional, cell-based; conditions: 96 h; in short: as §1
[7] = Cytotoxicity against human MAXF 401NL cells after 4 days by propidium iodide assay; type: functional, cell-based; conditions: 96 h; in short: as §1
[8] = Cytotoxicity against human 276L cells after 4 days by propidium iodide assay; type: functional, cell-based; conditions: 96 h; in short: as §1
[9] = Cytotoxicity against human MEXF 462NL cells after 4 days by propidium iodide assay; type: functional, cell-based; conditions: 96 h; in short: as §1
[10] = Cytotoxicity against human 899L cells after 4 days by propidium iodide assay; type: functional, cell-based; conditions: 96 h; in short: as §1
OVCAR-3 = test: Cytotoxicity against human OVCAR-3 cells after 4 days by propidium iodide assay; type: functional, cell-based; conditions: OVCAR-3, 96 h; in short: as §1
[11] = Cytotoxicity against human 1657L cells after 4 days by propidium iodide assay; type: functional, cell-based; conditions: 96 h; in short: as §1
CWR22R = test: Cytotoxicity against human 22Rv1 cells after 4 days by propidium iodide assay; type: functional, cell-based; conditions: 22Rv1, 96 h; in short: as §1
[12] = Cytotoxicity against human PC3M cells after 4 days by propidium iodide assay; type: functional, cell-based; conditions: PC-3M, 96 h; in short: as §1
[13] = Cytotoxicity against human 1752L cells after 4 days by propidium iodide assay; type: functional, cell-based; conditions: 96 h; in short: as §1
[14] = Cytotoxicity against human 393NL cells after 4 days by propidium iodide assay; type: functional, cell-based; conditions: 96 h; in short: as §1
[15] = Cytotoxicity against human RXF 486L cells after 4 days by propidium iodide assay; type: functional, cell-based; conditions: 96 h; in short: as §1
[16] = Cytotoxicity against human UXF 1138L cells after 4 days by propidium iodide assay; type: functional, cell-based; conditions: 96 h; in short: as §1
Bacillus subtilis = test: Antibacterial activity against Bacillus subtilis at […] by agar diffusion test; type: functional
Escherichia coli = test: Antibacterial activity against Escherichia coli at […] by agar diffusion test; type: functional
Staphylococcus aureus = test: Antibacterial activity against Staphylococcus aureus at […] by agar diffusion test; type: functional
[17] = test system: Streptomyces viridochromogenes; test: Antibacterial activity against Streptomyces viridochromogenes at […] by agar diffusion test; type: functional
Candida albicans = test: Antifungal activity against Candida albicans at […] by agar diffusion test; type: functional
Rhizomucor miehei = test: Antifungal activity against Mucor miehei at […] by agar diffusion test; type: functional
Chlorella vulgaris = test: Antialgal activity against Chlorella vulgaris at […] by agar diffusion test; type: functional
Chlorella sorokiniana = test: Antialgal activity against Chlorella sorokiniana at […] by agar diffusion test; type: functional
Desmodesmus subspicatus = test: Antialgal activity against Scenedesmus subspicatus at […] by agar diffusion test; type: functional
[18] = Cytotoxicity against human BXF T24 cells after 4 days by propidium iodide assay; type: functional, cell-based; conditions: T-24, 96 h; in short: as §1
SF-268 = test: Cytotoxicity against human SF268 cells after 4 days by propidium iodide assay; type: functional, cell-based; conditions: SF-268, 96 h; in short: as §1
HCT-116 = test: Cytotoxicity against human HCT116 cells after 4 days by propidium iodide assay; type: functional, cell-based; conditions: HCT-116, 96 h; in short: as §1
HT-29 = test: Cytotoxicity against human HT-29 cells after 4 days by propidium iodide assay; type: functional, cell-based; conditions: HT-29, 96 h; in short: as §1
[19] = Cytotoxicity against human 536L cells after 4 days by propidium iodide assay; type: functional, cell-based; conditions: 96 h; in short: as §1
[20] = Cytotoxicity against human 1121L cells after 4 days by propidium iodide assay; type: functional, cell-based; conditions: 96 h; in short: as §1
[21] = Cytotoxicity against human 526L cells after 4 days by propidium iodide assay; type: functional, cell-based; conditions: 96 h; in short: as §1
NCI-H460 = test: Cytotoxicity against human H460 cells after 4 days by propidium iodide assay; type: functional, cell-based; conditions: NCI-H460, 96 h; in short: as §1
MCF7 = test: Cytotoxicity against human MCF7 cells after 4 days by propidium iodide assay; type: functional, cell-based; conditions: MCF7, 96 h; in short: as §1
[22] = Cytotoxicity against human 394NL cells after 4 days by propidium iodide assay; type: functional, cell-based; conditions: 96 h; in short: as §1
[23] = Cytotoxicity against human 514L cells after 4 days by propidium iodide assay; type: functional, cell-based; conditions: 96 h; in short: as §1
[24] = Cytotoxicity against human 520L cells after 4 days by propidium iodide assay; type: functional, cell-based; conditions: 96 h, in the assay text read “MTT assay” for “propidium iodide assay”; in short: as §1
[25] = Cytotoxicity against human 1619L cells after 4 days by propidium iodide assay; type: functional, cell-based; conditions: 96 h, in the assay text read “MTT assay” for “propidium iodide assay”; in short: as §1
PANC-1 = test: Cytotoxicity against human PANC1 cells after 4 days by propidium iodide assay; type: functional, cell-based; conditions: PANC-1, 96 h; in short: as §1
DU-145 = test: Cytotoxicity against human DU145 cells after 4 days by propidium iodide assay; type: functional, cell-based; conditions: DU-145, 96 h; in short: as §1
LNCaP = test: Cytotoxicity against human LNCAP cells after 4 days by propidium iodide assay; type: functional, cell-based; conditions: 96 h; in short: as §1
[26] = Cytotoxicity against human 1781L cells after 4 days by propidium iodide assay; type: functional, cell-based; conditions: 96 h; in short: as §1
[27] = Cytotoxicity against human RXF 944L cells after 4 days by propidium iodide assay; type: functional, cell-based; conditions: 96 h; in short: as §1
[28] = Cytotoxicity against human 1218 cells after 7 to 20 days by clonogenic assay; type: functional, cell-based
In short: (§2)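 Colony formation assay for clonogenicity. Cell suspensions were prepared from patient-derived human tumour xenografts, kept by serial subcutaneous passage in NMRI nu/nu mice. Cells were embedded and incubated in culture medium containing soft agar. Potency is given as IC50.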

[29] = Cytotoxicity against human 243 cells after 7 to 20 days by clonogenic assay; type: functional, cell-based; in short: as §2
[30] = Cytotoxicity against human 575 cells after 7 to 20 days by clonogenic assay; type: functional, cell-based; in short: as §2
[31] = Cytotoxicity against human LXFA 526 cells after 7 to 20 days by clonogenic assay; type: functional, cell-based; in short: as §2
[32] = Cytotoxicity against human LXFA 629L cells after 7 to 20 days by clonogenic assay; type: functional, cell-based; in short: as §2
[33] = Cytotoxicity against human 1322 cells after 7 to 20 days by clonogenic assay; type: functional, cell-based; in short: as §2
[34] = Cytotoxicity against human 401 cells after 7 to 20 days by clonogenic assay; type: functional, cell-based; in short: as §2
[35] = Cytotoxicity against human 276 cells after 7 to 20 days by clonogenic assay; type: functional, cell-based; in short: as §2
[36] = Cytotoxicity against human 514 cells after 7 to 20 days by clonogenic assay; type: functional, cell-based; in short: as §2
[37] = Cytotoxicity against human 899 cells after 7 to 20 days by clonogenic assay; type: functional, cell-based; in short: as §2
[38] = Cytotoxicity against human RXF631 cells after 7 to 20 days by clonogenic assay; type: functional, cell-based; conditions: RXF 631; in short: as §2
[39] = Cytotoxicity against human NSB005 cells after 7 to 20 days by clonogenic assay; type: functional, cell-based
In short: (§3)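 Colony formation assay on hematopoietic stem cells from cord blood, used as nonmalignant tissue. Cells were embedded and incubated in culture medium containing methyl cellulose. Potency is given as IC50.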

[40] = Cytotoxicity against human NSB008 cells after 7 to 20 days by clonogenic assay; type: functional, cell-based; in short: as §3
[41] = in the assay text read “MTT assay” for “propidium iodide assay”

## CNC1=C(Cl)C(=O)c2cc(C)ncc2C1=O
[1]
  pIC50: 5.86
[2]
  pIC50: 5.87
[3]
  pIC50: 5.76
[4]
  pIC50: 5.22
[5]
  pIC50: 5.81
[6]
  pIC50: 5.91
[7]
  pIC50: 5.45
[8]
  pIC50: 6.44
[9]
  pIC50: 5.25
[10]
  pIC50: 4.86
OVCAR-3
  pIC50: 5.70
[11]
  pIC50: 5.74
CWR22R
  pIC50: 5.25
[12]
  pIC50: 5.49
[13]
  pIC50: 5.28
[14]
  pIC50: 5.80
[15]
  pIC50: 4.75
[16]
  pIC50: 5.77

## O=S(=O)(O)O.Oc1cccc2cccnc12 [QUINOSOL]
Bacillus subtilis
  diameter of the inhibition zone (DIZ): 15 mm
Escherichia coli
  diameter of the inhibition zone (DIZ): 15 mm
Staphylococcus aureus
  diameter of the inhibition zone (DIZ): 20 mm
[17]
  diameter of the inhibition zone (DIZ): 0 mm
Candida albicans
  diameter of the inhibition zone (DIZ): 11 mm
Rhizomucor miehei
  diameter of the inhibition zone (DIZ): 30 mm
Chlorella vulgaris
  diameter of the inhibition zone (DIZ): 25 mm
Chlorella sorokiniana
  diameter of the inhibition zone (DIZ): 28 mm
Desmodesmus subspicatus
  diameter of the inhibition zone (DIZ): 27 mm

## CNC1=CC(=O)c2cc(C)ncc2C1=O
[1]
  pIC50: 4.99
[18]
  pIC50: 6.21
[2]
  pIC50: 5.28
SF-268
  pIC50: 5.74
HCT-116
  pIC50: 5.44
HT-29
  pIC50: 5.70
[3]
  pIC50: 5.44
[19]
  pIC50: 6.42
[20]
  pIC50: 5.18
[4]
  pIC50: 5.52
[21]
  pIC50: 4.97
[5]
  pIC50: 5.31
[6]
  pIC50: 5.93
NCI-H460
  pIC50: 5.41
[7]
  pIC50: 4.76
MCF7
  pIC50: 5.95
[8]
  pIC50: 6.46
[22]
  pIC50: 5.24
[9]
  pIC50: 4.72
[23]
  pIC50: 5.69
[24]
  pIC50: 6.62
[25]
  pIC50: 5.40
[10]; [41]
  pIC50: 5.18
OVCAR-3; [41]
  pIC50: 5.12
[11]; [41]
  pIC50: 5.31
PANC-1
  pIC50: 5.42
CWR22R
  pIC50: 5.33
DU-145
  pIC50: 6.47
LNCaP
  pIC50: 5.20
[12]
  pIC50: 5.22
[13]
  pIC50: 5.22
[26]
  pIC50: 5.00
[14]
  pIC50: 5.38
[15]
  pIC50: 4.30
[27]
  pIC50: 5.27
[16]; [41]
  pIC50: 5.65
[28]
  pIC50: 5.36
[29]
  pIC50: 4.99
[30]
  pIC50: 5.08
[31]
  pIC50: 5.37
[32]
  pIC50: 5.79
[33]
  pIC50: 5.08
[34]
  pIC50: 5.41
[35]
  pIC50: 6.48
[36]
  pIC50: 7.30
[37]
  pIC50: 5.27
[38]
  pIC50: 5.11
[39]
  pIC50: 5.34
[40]
  pIC50: 5.34
